# Measured values as given in PMC4445693 (Clinical Pharmacology : Advances and Applications, 2015).
# Like-named read-outs stand apart in the source and are kept apart here.
# Key:
# [1] = Single-dose plasma and skin-tissue pharmacokinetics of daptomycin in rats; format: in vivo, rat
# How it was run: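 Rats (10 weeks), scalp depilated, sevoflurane-anaesthetised; test compound 10 mg/mL in saline s.c. Blood and 10×15 mm scalp skin sampled 1, 3, 5, 8, 12 h (3/time point); skin homogenised in 9 vol 1% phosphate buffer pH 6.0, extracted 4°C 18 h. Acetonitrile precipitation, mefenamic acid internal standard; C8 HPLC, UV 214 nm. Cmax/Tmax observed; AUC, MRT by trapezoidal rule; mean ± SD.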
# [2] = cited from earlier work
# [3] = human plasma; cited from earlier work
# [4] = cited from earlier work; for AUC24 h in plasma: rat
# [5] = male, Wistar, rat, plasma, sc, 50 mg/kg, SD
compound,measurement,setting,value
CCCCCCCCCC(=O)N[C@@H](Cc1c[nH]c2ccccc12)C(=O)N[C@H](CC(N)=O)C(=O)N[C@@H](CC(=O)O)C(=O)N[C@@H]1C(=O)NCC(=O)N[C@@H](CCCN)C(=O)N[C@@H](CC(=O)O)C(=O)N[C@H](C)C(=O)N[C@@H](CC(=O)O)C(=O)NCC(=O)N[C@H](CO)C(=O)N[C@@H]([C@H](C)CC(=O)O)C(=O)N[C@@H](CC(=O)c2ccccc2N)C(=O)O[C@@H]1C [daptomycin],Tmax skin tissue,"[1]; male Wistar rats, single subcutaneous 50 mg/kg, skin tissue",3.0 h
same,Tmax,"[1]; male, Wistar, rat, plasma, sc, 50 mg/kg",3 h
same,AUC(0-inf),[1]; [5],812 ± 31.9 µg·h/mL
same,Cmax,[1]; [5],176 ± 6.3 µg/mL
same,MRT,[1]; [5],2.28 ± 0.33 h
same,half-life,[1]; [5],1.58 ± 0.23 h
same,Protein binding in rat serum,[2],89.3%
same,Plasma protein binding in humans,[3],92%
same,t½,"[4]; rat plasma, previous studies",1.6 to 2.9 h
same,AUC24 h in plasma,[4]; intraperitoneal dose of 30 mg/kg/day,558 µg·h/mL
same,AUC24 h in plasma,[4]; subcutaneous dose of 40 mg/kg/day,605 µg·h/mL
